Apaf-1 inh: inhibitors of human Apaf-1 apoptosome, primary screen, biochemical, DEVD-Rh110 fluorescence, uHTS; Apoptotic protease-activating factor 1 (Homo sapiens), O14727; reconstituted apoptosome caspase-3 activity; inhibition, % at 20 µM; 0.71% of 330,000 active; active = inhibition of at least 40% at 20 µM
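System: reconstituted apoptosome with Apaf-1, cytochrome c, caspase-9, procaspase-3, dATP; Signal: Rh110 fluorescence intensity; Schedule: 30 min compound preincubation, 50 min activation, room temperature; Reagent: cytochrome c trigger plus (Z-DEVD)2-Rh110 caspase-3 substrate.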
Fh CTSL1 inh: Fasciola hepatica cathepsin L1 inhibitors, primary screen, counter-screen for PFM18AAP inhibitor project, biochemical, QFRET, fluorogenic peptide substrate. 0.49% of 300,000 active. AID 1906, 2009. inhibition, % at 5.96 µM. recombinant F. hepatica cathepsin L1, Z-Leu-Arg-MCA fluorescence;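 active = inhibition above the mean of all tested compounds plus 3 SD, set per screening campaign, cut at about 17% in these data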
PAD4 inh: human PAD4 inhibitors, primary screen, biochemical, fluorescence polarization, 1536-well format; inhibition, % at 6.36 µM; recombinant PAD4, RCA probe fluorescence polarization; 0.41% of 330,000 active; Protein-arginine deiminase type-4 (Homo sapiens), Q9UM07;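 active = percent inhibition above a cutoff equal to the mean of all tested compounds plus 3 SD, cut at about 15% in these data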
TDP2 absorb: human TDP2 enzyme inhibitors, primary screen, biochemical, epi absorbance, recombinant enzyme. AID 720702, 2013. inhibition, % at 12.8 µM. 0.34% of 370,000 active. T5PNP hydrolysis, p-nitrophenol absorbance 415 nm;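 active = inhibition above the mean of all tested compounds plus 3 SD, set per campaign, cut at about 25% in these data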
Target sequence (O95551 whole entry, looked up): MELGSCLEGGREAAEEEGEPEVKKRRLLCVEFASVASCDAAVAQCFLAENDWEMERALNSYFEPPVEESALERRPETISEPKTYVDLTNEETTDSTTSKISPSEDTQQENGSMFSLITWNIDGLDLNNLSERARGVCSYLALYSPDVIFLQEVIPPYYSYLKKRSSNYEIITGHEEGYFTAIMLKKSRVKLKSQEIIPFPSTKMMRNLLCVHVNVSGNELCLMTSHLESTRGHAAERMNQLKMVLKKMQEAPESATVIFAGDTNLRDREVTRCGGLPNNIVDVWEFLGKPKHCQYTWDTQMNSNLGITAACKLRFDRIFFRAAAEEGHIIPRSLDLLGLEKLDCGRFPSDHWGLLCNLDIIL
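System: recombinant human TDP2 / Amount: 120 nM TDP2 per well / Also added: 5 mM T5PNP chromogenic substrate / Doses: 12.8 µM single point, 1% DMSO / Incubation: 2 h at 37 °C / Detection: p-Nitrophenol epi absorbance / Evaluation: % inhibition relative to enzyme-containing and enzyme-free wells / Repeats: singlicate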
GSTO1 counter: inhibitors of recombinant GSTO1, primary screen, counter-screen for RBBP9 inhibitor project, biochemical, fluorescence polarization | activity-based probe fluorescence polarization | inhibition, % at 5.96 µM | 1.1% of 300,000 active | AID 1974, 2009;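 active = inhibition above the campaign mean inhibition plus 3 SD, cut at about 35% in these data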
Target sequence (P78417 whole entry, looked up): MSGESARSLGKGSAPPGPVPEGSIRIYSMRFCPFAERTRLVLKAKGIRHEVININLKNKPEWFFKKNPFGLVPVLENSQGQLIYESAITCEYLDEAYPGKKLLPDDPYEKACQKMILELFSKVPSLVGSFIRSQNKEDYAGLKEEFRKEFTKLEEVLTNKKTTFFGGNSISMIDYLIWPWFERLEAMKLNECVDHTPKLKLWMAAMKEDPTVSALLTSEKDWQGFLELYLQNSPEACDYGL
Apaf-1 inh conf: Apaf-1 inhibitors, single-dose retest, confirmation, biochemical, fluorescence, DEVD-Rh110, 20 µM; shares compounds with Apaf-1 inh; reconstituted apoptosome, caspase-3 DEVD-Rh110 fluorescence; inhibition, % at 20 µM; 25% of 1,800 active; AID 504614, 2011;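 active = mean inhibition of at least 40% at 20 µM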
Rh110 quench: Rh110 fluorescence interference by putative Apaf-1 inhibitors, confirmation, artefact control for Apaf-1 inhibitor project, biochemical, 20 µM; 1,800 tested, under 10 active; activation (fluorescence interference), % at 20 µM; quenched caspase reaction; shares compounds with Apaf-1 inh; AID 504615, 2011;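 active = signal rise of 40% or more at 20 µM, treated as a fluorescence artifact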
Fluor interf inh: fluorescence interference of Apaf-1 inhibitor hits, dose response, artefact control for Apaf-1 inhibitor project; 460 tested, under 10 active; shares compounds with Apaf-1 inh; AID 588538, 2011; fluorescence interference counterscreen, Apaf-1 assay format; IC50, µM; call rule not given here
Large screens that a line does not name were inactive (follow-up assays come after a bar, where shown). The list is not random: actives were taken first. Their share in the collection is about 1.8%.

COc1ccc(/C=N/Nc2cc(C)nc3ccc(Br)cc23)cc1	Apaf-1 inh 55 | Apaf-1 inh conf inactive | Rh110 quench inactive
CC(=O)c1cccc(NC(=O)c2cnn3c(C)cc(C)nc23)c1	none (no result: Apaf-1 inh, Fh CTSL1 inh, PAD4 inh, GSTO1 counter)
CCN(c1ccccc1)S(=O)(=O)c1ccc(Cl)c(NC(=O)Nc2ccc(Cl)cc2C#N)c1	Apaf-1 inh 40 | Apaf-1 inh conf 44 | Rh110 quench inactive | Fluor interf inh inactive
CCN(c1ccccc1)S(=O)(=O)c1ccc(Cl)c(NC(=O)CN2CCN(C)CC2)c1	Apaf-1 inh 52 (no result: Fh CTSL1 inh, GSTO1 counter) | Apaf-1 inh conf inactive | Rh110 quench inactive
COc1ccc(NC(=O)NNc2cc(N3CCOCC3)nc(N3CCOCC3)n2)cc1	Apaf-1 inh 52 | Apaf-1 inh conf inactive | Rh110 quench inactive
O=C(NCCCc1ccccc1)[C@H](Cc1ccccc1)NC1(C(=O)NCCc2c[nH]c3ccccc23)CCOCC1	none (no result: Apaf-1 inh, Fh CTSL1 inh, PAD4 inh, GSTO1 counter)
O=c1cccccc1NCc1ccccc1	Apaf-1 inh 45 | Apaf-1 inh conf inactive | Rh110 quench inactive
c1ccc2c(C[C@@H]3CNCCN3CC3CCCCC3)cccc2c1	Apaf-1 inh 44 | Apaf-1 inh conf inactive | Rh110 quench inactive
CCN(CC)CCCNC(=O)c1cc2c(-c3ccc(Cl)cc3)nn(C)c2s1	none
Cc1ccc(C)c(NC(=O)c2cccc3c2-c2ccccc2C3=O)c1	none (no result: Apaf-1 inh, Fh CTSL1 inh, PAD4 inh, GSTO1 counter)
CC(=O)N1CCN(c2ccc(NCc3ccc(C)s3)cc2)CC1	none
CC(=O)C1CCC2C3CCC4=CC(=O)C=CC4(C)C3C(=O)CC12C (stereo not given)	none (no result: Apaf-1 inh, Fh CTSL1 inh, PAD4 inh, GSTO1 counter)
COc1ccc(CN2CC(C(=O)NCc3cccc(OC)c3)CC2=O)cc1 (stereo not given)	Apaf-1 inh 67 | Apaf-1 inh conf inactive | Rh110 quench inactive
C[C@H]1[C@@H](N)CC[C@@]23CCCN2C(=O)CCC[C@@H]13	none (no result: Apaf-1 inh, Fh CTSL1 inh, PAD4 inh, GSTO1 counter)
CCCc1[nH]nc2c1C(c1ccc(OC)c(CSC3=NCCS3)c1)C(C#N)=C(N)O2 (stereo not given)	Apaf-1 inh 41 | Apaf-1 inh conf 43 | Rh110 quench inactive | Fluor interf inh inactive
O=C1NC(c2ccc(-c3ccccc3[N+](=O)[O-])o2)C(C(=O)c2ccc(F)cc2)C(O)(C(F)(F)F)N1 (stereo not given)	Apaf-1 inh 51 | Apaf-1 inh conf inactive | Rh110 quench inactive
CCCCCCCCCCC[N+](C)(C)CC/C=C1/c2ccccc2Sc2ccc(Cl)cc21	Apaf-1 inh 75 (no result: TDP2 absorb) | Apaf-1 inh conf 88 | Rh110 quench inactive | Fluor interf inh inactive
O=C(O)CC(NC(=O)C1c2ccccc2Oc2ccccc21)c1ccc(OC2CCCC2)cc1 (stereo not given)	none
O=C(Nc1ccc(N2C(=O)[C@@H]3[C@H](C2=O)[C@@H]2C=C[C@H]3C2)c(Cl)c1)c1ccccn1	none (no result: Apaf-1 inh, Fh CTSL1 inh, PAD4 inh, GSTO1 counter)
O=C(CCN1C(=O)/C(=C/c2ccccc2)SC1=S)N1CCCCCC1	none
O=C1CCC[C@H]2C[C@H](NCCc3ccncc3)CC[C@]23CCCN13	none (no result: Apaf-1 inh, Fh CTSL1 inh, PAD4 inh, GSTO1 counter)
COc1ccc(OCCNc2c([N+](=O)[O-])c(=O)oc3ccccc23)cc1	Apaf-1 inh 73 | Apaf-1 inh conf 87 | Rh110 quench inactive | Fluor interf inh inactive
O=C(O)c1cccc(-c2ccc(/C=N/NC(=O)c3cccnc3)o2)c1	none
Cc1nn(C)c(C)c1NC(=O)CCl	none
COCCCn1c(=O)c2sccc2n(Cc2ccccc2C)c1=O	Apaf-1 inh 60 | Apaf-1 inh conf inactive | Rh110 quench inactive
CCN(CC)C(=O)C1CCCN(C(=O)Nc2ccc3nsnc3c2)C1 (stereo not given)	Apaf-1 inh 71 | Apaf-1 inh conf inactive | Rh110 quench inactive
COC(=O)[C@H](CO)NS(=O)(=O)c1ccc(C)cc1	none (no result: Fh CTSL1 inh, GSTO1 counter)
COc1ccc(C2CC(=O)N3CN(c4ccc(C)c(Cl)c4)CSC3=C2C#N)cc1 (stereo not given)	Apaf-1 inh 47 | Apaf-1 inh conf inactive | Rh110 quench inactive
CCCCCCCCCC[N+](C)(C)CC/C=C1/c2ccccc2Sc2ccc(Cl)cc21	Apaf-1 inh 81 (no result: TDP2 absorb) | Apaf-1 inh conf 88 | Rh110 quench inactive | Fluor interf inh inactive
CCCC1CCC2(CCCN2CCOC(=O)Nc2ccccc2C)CC1 (stereo not given)	none (no result: Apaf-1 inh, Fh CTSL1 inh, PAD4 inh, GSTO1 counter)
COc1cccc(CN(C)C(=O)c2ccc(S(=O)(=O)Nc3ccccc3F)cc2)c1OC	none (no result: Fh CTSL1 inh, PAD4 inh, GSTO1 counter)
Cc1cc(C)cc(OCC(=O)Nc2ccc(N3CCCC3)cc2)c1	Apaf-1 inh 41 (no result: TDP2 absorb) | Apaf-1 inh conf inactive | Rh110 quench inactive
Cc1ccc(-c2csc(NC(=O)CSc3nc(C)cc(=O)[nH]3)n2)cc1	none
CC(=O)c1ccc(OCCCC(=O)N2CCN(S(=O)(=O)c3ccc(C)cc3C)CC2)cc1	Apaf-1 inh 40 | Apaf-1 inh conf inactive | Rh110 quench inactive
OCCN1CCN(CC/C=C2/c3ccccc3Sc3ccc(Cl)cc32)CC1	Apaf-1 inh 43 | Apaf-1 inh conf inactive | Rh110 quench inactive
O=C(O)CC(NC(=O)c1sc2ccccc2c1Cl)c1ccc(OC2CCCC2)cc1 (stereo not given)	Apaf-1 inh 44 | Apaf-1 inh conf inactive | Rh110 quench inactive
CCC(C)NC(=O)Nc1ccc(Br)cc1 (stereo not given)	none
CCOC(=O)CCN(Cc1sccc1C)S(=O)(=O)c1ccc(F)cc1	none
O=C(CCc1ccccc1)N[C@H]1[C@@H](OC(=O)c2ccc([N+](=O)[O-])cc2)CCC[C@]12C(=O)N(Cc1ccccc1)c1ccccc12	none (no result: Apaf-1 inh, Fh CTSL1 inh, PAD4 inh, GSTO1 counter)
CCN1CCN(S(=O)(=O)c2ccc(Cl)c(C(=O)N(C)Cc3cccs3)c2)CC1	Apaf-1 inh 58 (no result: Fh CTSL1 inh, GSTO1 counter) | Apaf-1 inh conf inactive | Rh110 quench inactive
CN(C)CC/C=C1\c2ccccc2Sc2ccc(Cl)cc21	Apaf-1 inh 49 | Apaf-1 inh conf inactive | Rh110 quench inactive
O=C(NNc1cc(N2CCOCC2)nc(N2CCOCC2)n1)c1ccc(Cl)cc1Cl	Apaf-1 inh 47 | Apaf-1 inh conf inactive | Rh110 quench inactive
Cc1ccc(-n2c(SCC(=O)NN=Cc3c[nH]c4ccccc34)nnc2-c2ccccc2)cc1	none (no result: Apaf-1 inh, Fh CTSL1 inh, PAD4 inh, GSTO1 counter)

Screens as filed in PubChem.
